Screening results from PubChem BioAssay.
Cl transport mod: KCC2 cotransporter modulators, thallium flux, primary screen, cell-based, HEK293 KCC2, FluoZin-2 fluorescence, MLSMR; Solute carrier family 12 member 5 (Homo sapiens), Q9H2X9; KCC2 cells, thallium flux FluoZin-2 fluorescence; B-score of Tl+ flux slope (higher = more flux/activation; lower = inhibition) at 10 µM; 2.2% of 190,000 active; AID 1456, 2008;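 active = thallium flux slope and its plate-corrected score both differing from the plate sample mean at a set confidence after two filtering rounds, in either direction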;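 also: slope of fluorescence scaled to starting intensity during 10 to 20 s after thallium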
hERG rescue: hERG rescue from dofetilide block, primary screen, cell-based, CHO-hERG, FluxOR thallium flux, dofetilide IC70; Voltage-gated inwardly rectifying potassium channel KCNH2 (Homo sapiens), Q12809; dofetilide IC70 present; activation (rescue from dofetilide block), less the hit threshold, % at 10 µM; 0.51% of 310,000 active; AID 1511, 2009;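 active = activation above the mean of controls blocked by dofetilide plus 5 SD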;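 also: thallium influx through hERG after potassium depolarization seen as dye fluorescence rise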
KCNQ1 inh: inhibitors of human KCNQ1 channel, primary screen, cell-based, thallium flux, high-throughput; 1.3% of 310,000 active; AID 2642, 2010; CHO-K1 KCNQ1, FluxOR thallium flux fluorescence; active compounds read high; B-score at 10 µM;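 active = compounds whose thallium flux B-score, printed positive for inhibition, exceeds three library SD while starting fluorescence stays within three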;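 also: channel opened by potassium depolarization with thallium stimulus after 20 min compound exposure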
KCNQ1 act: potentiators or activators of KCNQ1 channel, primary screen, cell-based, thallium flux, high-throughput. Potassium voltage-gated channel subfamily KQT member 1 (Homo sapiens), P51787. 0.35% of 310,000 active. B-score at 10 µM. CHO-K1 KCNQ1, thallium flux FluxOR fluorescence; active compounds read high;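 active = fluorescence ratio B-score, a plate-corrected score, at least three library SD, with initial intensity B-score within 5 SD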
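System: CHO-K1 cells stably expressing KCNQ1 / Medium: assay buffer for compound exposure, DMSO matched across wells / Reagent: thallium- and potassium-containing depolarizing buffer / Compound: one concentration, matched DMSO / Incubation: 20 min compound pretreatment at room temperature / Measured by: kinetic FluxOR fluorescence, 10 s baseline plus 110 s post-stimulus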
KCNK9 block: KCNK9 potassium channel inhibitors, primary screen, HEK293 cells, thallium flux. Potassium channel subfamily K member 9 (Homo sapiens), Q9NPC2. FluxOR thallium flux fluorescence; active compounds read low. B-score at 10 µM. 1.2% of 310,000 active;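 active = ratio B-score over 3 SD below the library mean, with starting fluorescence within 5 SD of its mean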;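 also: negative B-score means less thallium flux so channel inhibition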
KCNK3 inh: human KCNK3 channel inhibitors, primary screen, CHO cells, FluxOR thallium flux, B-score; AID 602410, 2012; FluxOR fluorescence; active compounds read low; B-score at 10 µM; 0.84% of 340,000 active; Potassium channel subfamily K member 3 (Homo sapiens), O14649;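 active = B-score under library mean minus 4 SD, starting fluorescence ratio at most library mean plus 5 SD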;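 also: more negative B-score means stronger inhibition of thallium flux through KCNK3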
Target sequence (O14649 whole entry, looked up): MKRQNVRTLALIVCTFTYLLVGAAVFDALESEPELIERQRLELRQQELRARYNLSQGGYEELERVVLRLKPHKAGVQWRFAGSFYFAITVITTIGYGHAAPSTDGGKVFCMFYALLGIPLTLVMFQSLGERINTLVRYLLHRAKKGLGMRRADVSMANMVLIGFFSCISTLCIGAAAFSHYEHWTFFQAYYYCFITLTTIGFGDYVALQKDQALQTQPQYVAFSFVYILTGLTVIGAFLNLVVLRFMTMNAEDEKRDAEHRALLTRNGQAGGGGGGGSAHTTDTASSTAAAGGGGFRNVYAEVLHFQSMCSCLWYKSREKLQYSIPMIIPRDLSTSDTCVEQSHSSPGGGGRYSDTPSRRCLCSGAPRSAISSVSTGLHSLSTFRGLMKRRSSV
KCNK3 inh conf: retest of human KCNK3 channel inhibitors, confirmation, CHO cells, FluxOR thallium flux, triplicate; shares compounds with KCNK3 inh; FluxOR fluorescence; 0% buffer, 100% carvedilol maximal block; ratio percent of control, % at 10 µM; 99% of 2,400 active; AID 651638, 2012;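 active = ratio percent of control, averaged over triplicates, above buffer control mean plus 5 SD, cut at about 64% in these data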;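 also: ratio is the fluorescence rise from min to max over baseline after thallium stimulus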
KCNK3 noninduced: thallium flux inhibition in non-induced cells, primary screen, counter-screen for KCNK3 inhibitor project, cell-based, non-induced KCNK3 line, FluxOR thallium, triplicate | shares compounds with KCNK3 inh | non-induced KCNK3 parental cells; active compounds read low | thallium flux ratio (lower = more inhibition) at 10 µM | 40% of 2,400 active | AID 651747, 2012;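 active = thallium flux ratio, averaged over three wells, more than 5 SD below the buffer control mean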;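 also: host cells are CHO cells without KCNK3 induction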
A number is an active result. In the library only some 4.1% were active in any assay of this set; here they are far more common.

For CC(NC(=O)c1ccc(OC2CCN(Cc3ccccn3)CC2)cc1)c1nccs1 (stereo not drawn) the results were hERG rescue inactive, KCNQ1 inh inactive, KCNQ1 act inactive, KCNK9 block inactive and KCNK3 inh inactive.
For Cc1cc(C)c(S(=O)(=O)N2CCN(S(=O)(=O)N3CCOCC3)CC2)c(C)c1 the results were hERG rescue inactive, KCNQ1 inh inactive, KCNQ1 act inactive, KCNK9 block inactive, KCNK3 inh -13.5, KCNK3 inh conf 51.7 and KCNK3 noninduced inactive.
Screening CCn1c(SCC(=O)Nc2cccc(F)c2)nc2c(c1=O)SC(C)C2 (stereo not drawn) returned Cl transport mod inactive, hERG rescue inactive, KCNQ1 inh inactive, KCNQ1 act inactive, KCNK9 block inactive, KCNK3 inh -8.9, KCNK3 inh conf 88 and KCNK3 noninduced inactive.
For Cn1cccc1C(=O)NNC(=O)COc1ccccc1Cl the results were KCNK3 inh inactive.
For Cc1cc2c(cc1S(=O)(=O)NCc1ccccc1)OCC(=O)N2 the results were hERG rescue inactive, KCNQ1 inh inactive, KCNQ1 act inactive, KCNK9 block inactive and KCNK3 inh inactive.
`O=C(N/N=C/c1c[nH]c2ccccc12)c1ccn(Cc2ccc(Cl)cc2Cl)n1` gave Cl transport mod inactive, hERG rescue inactive, KCNQ1 inh inactive, KCNQ1 act inactive, KCNK9 block inactive, KCNK3 inh -9.3, KCNK3 inh conf 106 and KCNK3 noninduced 0.15.
`O=C1NC(=O)C2(Br)Nc3ccc(Br)cc3C(=O)C2N1` (stereo not drawn) gave KCNK3 inh inactive.
`O=C(CS(=O)(=O)Cc1ccccc1)Nc1nc2c(s1)CCCC2` gave Cl transport mod inactive, hERG rescue inactive, KCNQ1 inh inactive, KCNQ1 act inactive, KCNK9 block inactive and KCNK3 inh inactive.
Screening Fc1ccc(/C=C2\CCCC3=C2Nc2ncnn2C3c2ccc(F)cc2)cc1 (stereo not drawn) returned Cl transport mod inactive, hERG rescue inactive, KCNQ1 inh inactive, KCNQ1 act inactive, KCNK9 block inactive, KCNK3 inh -9.6, KCNK3 inh conf 114 and KCNK3 noninduced 0.14.
Cc1ccc(S(=O)(=O)OCCC2=CC(=O)CCN2Cc2ccccc2)cc1 was read as KCNK3 inh inactive.
For CCN1C[C@@H]2[C@@H]3C(=O)N(C)C(=O)[C@@H]3[C@](Cc3ccccc3)(C1=O)N2C(=O)c1ccc(Br)cc1 the results were KCNK3 inh inactive.
For COC(=O)Cc1c[nH]c2cccc(OCC(O)CN(Cc3ccccc3)C(C)C)c12 (stereo not drawn) the results were Cl transport mod inactive, hERG rescue inactive, KCNQ1 inh inactive, KCNQ1 act inactive, KCNK9 block -7.9, KCNK3 inh -8.9, KCNK3 inh conf 100 and KCNK3 noninduced inactive.
COC(=O)c1cc(NC2c3ccccc3C(=O)N2c2cccnc2)cc(C(=O)OC)c1 (stereo not drawn) was read as Cl transport mod inactive, hERG rescue inactive, KCNQ1 inh inactive, KCNQ1 act inactive, KCNK9 block inactive, KCNK3 inh -9, KCNK3 inh conf 119 and KCNK3 noninduced 0.15.
`Cc1cc(CN2CCOCC2)c(O)c(C2(C)CCCCC2)c1` gave Cl transport mod inactive, hERG rescue inactive, KCNQ1 inh inactive, KCNQ1 act inactive, KCNK9 block inactive, KCNK3 inh -9.68, KCNK3 inh conf 108.3 and KCNK3 noninduced inactive.
`Cc1ccc(C)c(N(C)S(=O)(=O)c2ccc3c(c2)oc(=O)n3C)c1` gave hERG rescue inactive, KCNQ1 inh inactive, KCNQ1 act inactive, KCNK9 block inactive and KCNK3 inh inactive.
For Cc1cccc(CNc2ncnc3ccc(-c4ccccc4Cl)cc23)c1 the results were KCNK3 inh inactive.
For COc1ccc(OC(=O)N2C/C(=C/c3ccccc3)C(=O)/C(=C\c3ccccc3)C2)cc1 the results were KCNK3 inh inactive.
CCC1(c2ccc(Cl)cc2)NC(=O)N(CC(=O)NC2CCCC(C)C2C)C1=O (stereo not drawn) was read as KCNK3 inh inactive.
For Cc1cc(-c2ccccc2)nc(N/N=C/c2ccco2)n1 the results were Cl transport mod inactive, hERG rescue inactive, KCNQ1 inh inactive, KCNQ1 act inactive, KCNK9 block inactive and KCNK3 inh inactive.
Screening CCCN1C(=O)/C(=C/c2cc(C)n(C)c2C)SC1=Nc1ccc(OC)cc1 returned Cl transport mod inactive, hERG rescue inactive, KCNQ1 inh inactive, KCNQ1 act inactive, KCNK9 block inactive, KCNK3 inh -11, KCNK3 inh conf 101 and KCNK3 noninduced 0.15.
Screening C=CCn1c(Sc2ncc([N+](=O)[O-])s2)n[nH]c1=O returned Cl transport mod inactive, hERG rescue inactive, KCNQ1 inh 7, KCNQ1 act inactive, KCNK9 block inactive, KCNK3 inh -9.3, KCNK3 inh conf 144 and KCNK3 noninduced 0.083.
`COc1ccc(C(c2nnnn2C2CCCCC2)N2CCN(c3ccc(OC)cc3)CC2)cc1` (stereo not drawn) gave Cl transport mod inactive, hERG rescue inactive, KCNQ1 inh inactive, KCNQ1 act inactive, KCNK9 block inactive and KCNK3 inh inactive.
`CC1CCCC(NC(=O)Cn2cc(Br)ccc2=O)C1C` (stereo not drawn) gave KCNK3 inh inactive.
For CCC(=NCc1ccco1)c1c(C(F)(F)F)[nH]n(-c2nc3ccccc3s2)c1=O the results were hERG rescue inactive, KCNQ1 inh inactive, KCNQ1 act inactive, KCNK9 block inactive, KCNK3 inh -9, KCNK3 inh conf 114 and KCNK3 noninduced inactive.
C[C@H](NS(=O)(=O)c1ccc(Cl)cc1)C(=O)OCC(=O)NC(=O)Nc1ccc2c(c1)OCCO2 was read as Cl transport mod inactive, hERG rescue inactive, KCNQ1 inh inactive, KCNQ1 act inactive, KCNK9 block inactive and KCNK3 inh inactive.
`COc1ccc(/C=N/NC(=O)Cc2csc(Nc3cccc(C(F)(F)F)c3)n2)cc1C` gave Cl transport mod inactive, hERG rescue inactive, KCNQ1 inh inactive, KCNQ1 act inactive, KCNK9 block inactive, KCNK3 inh -11, KCNK3 inh conf 98 and KCNK3 noninduced inactive.
Screening CCOC(=O)c1ccc(N=c2sc(C(=O)OC)cc(=O)n2CCCN2CCOCC2)cc1 returned Cl transport mod inactive, hERG rescue inactive, KCNQ1 inh inactive, KCNQ1 act inactive, KCNK9 block inactive and KCNK3 inh inactive.
Screening COc1cc2c(cc1OC)C(c1ccccc1)N(C(=O)c1ccco1)CC2 (stereo not drawn) returned Cl transport mod inactive, hERG rescue inactive, KCNQ1 inh inactive, KCNQ1 act inactive, KCNK9 block inactive, KCNK3 inh -11, KCNK3 inh conf 97 and KCNK3 noninduced inactive.
